Results collected from several papers.
Each line is one published result; the experiments were not run side by side.
Observed: cell growth or viability

| SMILES | cell line | assay | conditions | quantity | value |
| --- | --- | --- | --- | --- | --- |
| Cc1ccc2nc(-c3ccc(Cl)c(Cl)c3)n(Cc3ccccc3)c2c1 | MDA-MB-231 | MTT |  | IC50 | 83.2 µM |
| COc1cc2c(cc1OS(N)(=O)=O)CCN(Cc1cccc(NS(C)(=O)=O)c1)C2 | MDA-MB-231 | WST-1 | 96 h | GI50 | > 100 µM |
| COc1cccc(-c2nc3ccccc3[nH]2)c1 | MDA-MB-231 | MTT | 48 h | IC50 | 25.5 µM |
| COc1cc(C)c(-c2c(C)cc(OC)c3c(=O)cc(-c4cccc(Br)c4)oc23)c2oc(-c3cccc(Br)c3)cc(=O)c12 | HS27 | MTT | 24 h | IC50 | > 200 µM |
| CCOC(=O)C(C(C)=O)=C1Sc2nc3ccc(S(=O)(=O)N4CCCC4)cc3nc2S1 | MDA-MB-231 | MTT | 25 µM, 24 h | viability | 13.8% |
| COc1cc(OC)c2c(=O)cc(-c3ccc(Br)cc3)oc2c1-c1c(OC)cc(OC)c2c(=O)cc(-c3ccc(Br)cc3)oc12 | HS27 | MTT | 24 h | IC50 | > 200 µM |
| CSc1ccc(-c2nc3ccccc3[nH]2)cc1 | MDA-MB-231 | MTT | 48 h | IC50 | 36.6 µM |
| Oc1ccc(Nc2nc(-c3ccc(Cl)cc3)cs2)cc1 | FF2441 | MTS | 72 h | IC50 | > 100 µM |
| N#CC(C(=O)Nc1cccc(C(F)(F)F)c1)=C1Sc2nc3ccc(S(=O)(=O)N4CCCC4)cc3nc2S1 | MDA-MB-231 | MTT | 25 µM, 24 h | viability | 26.5% |
| Cc1ccc2nc(-c3ccc([N+](=O)[O-])cc3)n(Cc3ccccc3Cl)c2c1 | MDA-MB-231 | MTT |  | IC50 | 28.5 µM |
| C[C@]12CC[C@H](O)CC1=CC[C@@H]1[C@@H]2CC[C@]2(C)C(c3cccnc3)=CC[C@@H]12 | CWR22Rv1 | MTT |  | GI50 | 11.5 µM |
| COc1cccc2c1C(=O)c1c(O)c3c(c(O)c1C2=O)C[C@@](O)(C(=O)CO)C[C@@H]3O[C@H]1C[C@H](N)[C@H](O)[C@H](C)O1 | LLC-PK11 | neutral red | 48 h | IC50 | < 0.55 µg/mL |
| COc1cc2c(cc1O)CCN(C(=O)c1cc(OC)c(OC)c(OC)c1)C2 | MDA-MB-231 | WST-1 | 96 h | GI50 | 0.733 µM |
| COc1cc(OC)c2c(=O)cc(-c3ccc(C(F)(F)F)cc3)oc2c1 | HS27 | MTT | 24 h | IC50 | > 200 µM |
| COc1ccc(CN2CCc3cc(OS(N)(=O)=O)c(OC)cc3C2)cc1OC | MDA-MB-231 | WST-1 | 96 h | GI50 | 3.15 µM |
| Cc1cc2c(cc1N1C(=O)c3cccc4c(CCCO)ccc(c34)C1=O)n(C)c(=O)n2C (racemic) | NCI-H526 | resazurin |  | GI50 | 6.86 µM |
| O=C1CCCCC1=C1Sc2nc3ccc(S(=O)(=O)N4CCCC4)cc3nc2S1 | MDA-MB-231 | MTT | 25 µM, 24 h | viability | 23.4% |
| COc1cc2c(cc1O)CCN(Cc1cccc(NS(C)(=O)=O)c1)C2 | MDA-MB-231 | WST-1 | 96 h | GI50 | > 100 µM |
| COc1cc(C)cc2oc(-c3ccc(N(C)C)cc3)cc(=O)c12 | HS27 | MTT | 24 h | IC50 | 141 µM |
| Fc1ccc(-c2nc3ccccc3[nH]2)cc1 | MDA-MB-231 | MTT | 48 h | IC50 | > 100 µM |
| COc1cc(OC)c2c(=O)cc(-c3ccc(N(C)C)cc3)oc2c1 | HS27 | MTT | 24 h | IC50 | > 200 µM |
| Fc1cccc(Cl)c1-c1nc2ccccc2[nH]1 | MDA-MB-231 | MTT | 48 h | IC50 | 69 µM |
| C=CC(=O)N1CCC[C@@H](n2nc(-c3ccc(Oc4ccccc4)cc3)c3c(N)ncnc32)C1 | OCI-Ly3 | ATP luminescence | 72 h | GI50 | 19.3 µM |
| COc1cc2c(cc1OS(N)(=O)=O)CCN(C(=O)c1cc(OC)c(OC)c(OC)c1)C2 | MDA-MB-231 | WST-1 | 96 h | GI50 | 1.72 µM |
| Clc1ccc(-c2nc3ccccc3[nH]2)cc1 | MDA-MB-231 | MTT | 48 h | IC50 | > 100 µM |
| COc1cc(OC)c2c(=O)cc(-c3ccc(Br)cc3)oc2c1 | HS27 | MTT | 24 h | IC50 | > 200 µM |
| CCc1cccc(CN2CCc3cc(O)c(OC)cc3C2)c1 | MDA-MB-231 | WST-1 | 96 h | GI50 | > 100 µM |
| COc1cccc2c1C(=O)c1c(O)c3c(c(O)c1C2=O)C[C@@](O)(C(=O)CO)C[C@@H]3O[C@H]1C[C@H](N)[C@H](O)[C@H](C)O1 | MDA-MB-231 | MTT | 50 µM, 24 h | viability | 11.8% |
| COc1cc2c(cc1O)CCN(Cc1cc(OC)c(OC)cc1OC)C2 | MDA-MB-231 | WST-1 | 96 h | GI50 | 4.1 µM |
| Oc1cccc(-c2nc3ccccc3[nH]2)c1 | MDA-MB-231 | MTT | 48 h | IC50 | > 100 µM |
